Test results reported in ChEMBL document CHEMBL3585281, “Antibacterial Labdane Diterpenoids from Vitex vestita” (2015).
Values after ≈ are worked out from the molar mass of the structure shown.

How the values were obtained:
Format in all cases: functional
Bacillus cereus [1] = experiment: Antibacterial activity against Bacillus cereus N190 after 18 hrs by agar dilution method; details: N190, 18 h
How it was run: (§1)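 Agar-dilution MIC against Gram-positive strains. Compounds in DMSO, geometric dilutions giving final 100−0.75 mg/L in Mueller Hinton agar. Strains grown 18 h at 37 °C in trypticase soy broth, diluted in sterile water, spotted by Steers inoculator (about 1000 UFC/spot). Plates incubated 18 h at 37 °C; DMSO blank; ofloxacin positive control. MIC = lowest concentration with no visible growth.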

[2] = system: Enterococcus casseliflavus; experiment: Antibacterial activity against Enterococcus casseliflavus N487 after 18 hrs by agar dilution method; details: N487, 18 h; how it was run: as §1
[3] = system: Staphylococcus saprophyticus; experiment: Antibacterial activity against Staphylococcus saprophyticus E260 after 18 hrs by agar dilution method; details: E260, 18 h; how it was run: as §1
Enterococcus faecium [4] = experiment: Antibacterial activity against Enterococcus faecium N733 after 18 hrs by agar dilution method; details: N733, 18 h; how it was run: as §1
Listeria monocytogenes [5] = experiment: Antibacterial activity against Listeria monocytogenes CIP 103575 after 18 hrs by agar dilution method; details: CIP 103575, 18 h; how it was run: as §1
[6] = system: Staphylococcus epidermidis; experiment: Antibacterial activity against Staphylococcus epidermidis CIP 53124 after 18 hrs by agar dilution method; details: CIP 53124, 18 h; how it was run: as §1
Enterococcus faecium [7] = experiment: Antibacterial activity against Enterococcus faecium N823 after 18 hrs by agar dilution method; details: N823, 18 h; how it was run: as §1
[8] = system: Enterococcus casseliflavus; experiment: Antibacterial activity against Enterococcus casseliflavus CIP 103018 after 18 hrs by agar dilution method; details: CIP 103018, 18 h; how it was run: as §1
Streptococcus agalactiae = experiment: Antibacterial activity against Streptococcus agalactiae CIP 103227 after 18 hrs by agar dilution method; details: ATCC 13813, 18 h; how it was run: as §1
[9] = system: Staphylococcus haemolyticus; experiment: Antibacterial activity against Staphylococcus haemolyticus CIP 8156 after 18 hrs by agar dilution method; details: CIP 8156, 18 h; how it was run: as §1
Bacillus cereus [10] = experiment: Antibacterial activity against Bacillus cereus CIP 6624 after 18 hrs by agar dilution method; details: CIP 6624, 18 h; how it was run: as §1
Enterococcus faecalis [11] = experiment: Antibacterial activity against Enterococcus faecalis CIP 104676 after 18 hrs by agar dilution method; details: CIP 104676, 18 h; how it was run: as §1
Listeria monocytogenes [12] = experiment: Antibacterial activity against Listeria monocytogenes N851 after 18 hrs by agar dilution method; details: N851, 18 h; how it was run: as §1
Enterococcus hirae = experiment: Antibacterial activity against Enterococcus hirae CIP 5855 after 18 hrs by agar dilution method; details: CIP 5855, 18 h; how it was run: as §1
Staphylococcus aureus [13] = experiment: Antibacterial activity against Staphylococcus aureus ATCC 25923 after 18 hrs by agar dilution method; details: ATCC 25923, 18 h; how it was run: as §1
[14] = system: Staphylococcus saprophyticus; experiment: Antibacterial activity against Staphylococcus saprophyticus CIP 76125 after 18 hrs by agar dilution method; details: CIP 76125, 18 h; how it was run: as §1
Bacillus cereus [15] = experiment: Antibacterial activity against Bacillus cereus N258 after 18 hrs by agar dilution method; details: N258, 18 h; how it was run: as §1
Corynebacterium striatum = experiment: Antibacterial activity against Corynebacterium striatum N840 after 18 hrs by agar dilution method; details: N840, 18 h; how it was run: as §1
Enterococcus faecalis [16] = experiment: Antibacterial activity against Enterococcus faecalis N520 after 18 hrs by agar dilution method; details: N520, 18 h; how it was run: as §1
Enterococcus durans = experiment: Antibacterial activity against Enterococcus durans CIP 104999 after 18 hrs by agar dilution method; details: CIP 104999, 18 h; how it was run: as §1
Listeria monocytogenes [17] = experiment: Antibacterial activity against Listeria monocytogenes N836 after 18 hrs by agar dilution method; details: N836, 18 h; how it was run: as §1
Enterococcus faecalis [18] = experiment: Antibacterial activity against Enterococcus faecalis N491 after 18 hrs by agar dilution method; details: N491, 18 h; how it was run: as §1
Staphylococcus aureus [19] = experiment: Antibacterial activity against Staphylococcus aureus CIP 53156 after 18 hrs by agar dilution method; details: CIP 53156, 18 h; how it was run: as §1
[20] = system: Staphylococcus lugdunensis; experiment: Antibacterial activity against Staphylococcus lugdunensis ATCC 43809 after 18 hrs by agar dilution method; details: ATCC 43809, 18 h; how it was run: as §1
[21] = system: Staphylococcus intermedius; experiment: Antibacterial activity against Staphylococcus intermedius N987 after 18 hrs by agar dilution method; details: N987, 18 h; how it was run: as §1
Listeria monocytogenes [22] = experiment: Antibacterial activity against Listeria monocytogenes N783 after 18 hrs by agar dilution method; details: N783, 18 h; how it was run: as §1
Enterococcus faecium [23] = experiment: Antibacterial activity against Enterococcus faecium N507 after 18 hrs by agar dilution method; details: N507, 18 h; how it was run: as §1
Bacillus cereus [24] = experiment: Antibacterial activity against Bacillus cereus N349 after 18 hrs by agar dilution method; details: N349, 18 h; how it was run: as §1
Enterococcus faecalis [25] = experiment: Antibacterial activity against Enterococcus faecalis N518 after 18 hrs by agar dilution method; details: N518, 18 h; how it was run: as §1
Mammaliicoccus sciuri = experiment: Antibacterial activity against Staphylococcus sciuri N993 after 18 hrs by agar dilution method; details: N993, 18 h; how it was run: as §1
Staphylococcus aureus [26] = experiment: Antibacterial activity against Staphylococcus aureus CIP 483 after 18 hrs by agar dilution method; details: CIP 483, 18 h; how it was run: as §1
Enterococcus faecium [27] = experiment: Antibacterial activity against Enterococcus faecium N490 after 18 hrs by agar dilution method; details: N490, 18 h; how it was run: as §1
Enterococcus faecium [28] = experiment: Antibacterial activity against Enterococcus faecium CIP 107387 after 18 hrs by agar dilution method; details: CIP 107387, 18 h; how it was run: as §1
Enterococcus avium = experiment: Antibacterial activity against Enterococcus avium CIP 104053 after 18 hrs by agar dilution method; details: CIP 104053, 18 h; how it was run: as §1
Staphylococcus aureus [29] = experiment: Antibacterial activity against Staphylococcus aureus CIP 53154 after 18 hrs by agar dilution method; details: CIP 53154, 18 h; how it was run: as §1
Enterococcus gallinarum [30] = experiment: Antibacterial activity against Enterococcus gallinarum N492 after 18 hrs by agar dilution method; details: N492, 18 h; how it was run: as §1
Staphylococcus aureus [31] = experiment: Antibacterial activity against Staphylococcus aureus CIP 7625 after 18 hrs by agar dilution method; details: CIP 7625, 18 h; how it was run: as §1
Enterococcus gallinarum [32] = experiment: Antibacterial activity against Enterococcus gallinarum N489 after 18 hrs by agar dilution method; details: N489, 18 h; how it was run: as §1
Staphylococcus aureus [33] = experiment: Antibacterial activity against Staphylococcus aureus ATCC 9144 oxford after 18 hrs by agar dilution method; how it was run: as §1
Staphylococcus aureus [34] = experiment: Antibacterial activity against Staphylococcus aureus CIP 5710 after 18 hrs by agar dilution method; details: CIP 5710, 18 h; how it was run: as §1
Staphylococcus aureus [35] = experiment: Antibacterial activity against Staphylococcus aureus CRBIP 2121 after 18 hrs by agar dilution method; details: CRBIP 2121, 18 h; how it was run: as §1
Bacillus spizizenii = experiment: Antibacterial activity against Bacillus subtilis ATCC 6633 after 18 hrs by agar dilution method; details: ATCC 6633, 18 h; how it was run: as §1
Enterococcus gallinarum [36] = experiment: Antibacterial activity against Enterococcus gallinarum CIP 105985 after 18 hrs by agar dilution method; details: CIP 105985, 18 h; how it was run: as §1
Enterococcus faecalis [37] = experiment: Antibacterial activity against Enterococcus faecalis CIP 103214 after 18 hrs by agar dilution method; details: CIP 103214, 18 h; how it was run: as §1
Listeria innocua = experiment: Antibacterial activity against Listeria innocua E044 after 18 hrs by agar dilution method; details: E044, 18 h; how it was run: as §1
Enterococcus faecium [38] = experiment: Antibacterial activity against Enterococcus faecium CIP 103014 after 18 hrs by agar dilution method; details: CIP 103014, 18 h; how it was run: as §1

Work on `CC1(C)S[C@@H]2[C@H](NC(=O)[C@H](N)c3ccc(O)cc3)C(=O)N2[C@H]1C(=O)O` [AMOXICILLIN] yielded an MIC (Bacillus cereus [1]) of 44 µM (≈ 16.1 µg/mL), an MIC [2] of 0.7 µM (≈ 0.256 µg/mL) and an MIC [3] of 0.7 µM (≈ 0.256 µg/mL). The MIC (Enterococcus faecium [4]) was over 350 µM, the MIC (Listeria monocytogenes [5]) was 0.7 µM (≈ 0.256 µg/mL) and the MIC [6] was at most 0.2 µM. It also gave an MIC (Enterococcus faecium [7]) of 350 µM (≈ 128 µg/mL), an MIC [8] of 0.7 µM (≈ 0.256 µg/mL) and an MIC (Streptococcus agalactiae) of at most 0.2 µM. It also gave an MIC [9] of at most 0.2 µM, an MIC (Bacillus cereus [10]) of 11 µM (≈ 4.02 µg/mL) and an MIC (Enterococcus faecalis [11]) of 1.4 µM (≈ 0.512 µg/mL). For the same molecule, the MIC (Listeria monocytogenes [12]) was 0.7 µM (≈ 0.256 µg/mL), the MIC (Enterococcus hirae) was 1.4 µM (≈ 0.512 µg/mL) and the MIC (Staphylococcus aureus [13]) was 0.3 µM (≈ 0.11 µg/mL). For the same molecule, the MIC [14] was 0.7 µM (≈ 0.256 µg/mL), the MIC (Bacillus cereus [15]) was 11 µM (≈ 4.02 µg/mL) and the MIC (Corynebacterium striatum) was 350 µM (≈ 128 µg/mL). For the same molecule, the MIC (Enterococcus faecalis [16]) was 3 µM (≈ 1.1 µg/mL), the MIC (Enterococcus durans) was 1.4 µM (≈ 0.512 µg/mL) and the MIC (Listeria monocytogenes [17]) was 0.7 µM (≈ 0.256 µg/mL). The MIC (Enterococcus faecalis [18]) was 0.7 µM (≈ 0.256 µg/mL), the MIC (Staphylococcus aureus [19]) was at most 0.2 µM and the MIC [20] was 0.7 µM (≈ 0.256 µg/mL). For the same molecule, the MIC [21] was 88 µM (≈ 32.2 µg/mL), the MIC (Listeria monocytogenes [22]) was 0.7 µM (≈ 0.256 µg/mL) and the MIC (Enterococcus faecium [23]) was 350 µM (≈ 128 µg/mL). The MIC (Bacillus cereus [24]) was 11 µM (≈ 4.02 µg/mL), the MIC (Enterococcus faecalis [25]) was 0.7 µM (≈ 0.256 µg/mL) and the MIC (Mammaliicoccus sciuri) was 0.7 µM (≈ 0.256 µg/mL). For the same molecule, the MIC (Staphylococcus aureus [26]) was 0.3 µM (≈ 0.11 µg/mL), the MIC (Enterococcus faecium [27]) was 22 µM (≈ 8.04 µg/mL) and the MIC (Enterococcus faecium [28]) was 175 µM (≈ 63.9 µg/mL). The MIC (Enterococcus avium) was 0.7 µM (≈ 0.256 µg/mL), the MIC (Staphylococcus aureus [29]) was 0.3 µM (≈ 0.11 µg/mL) and the MIC (Enterococcus gallinarum [30]) was 0.7 µM (≈ 0.256 µg/mL). The MIC (Staphylococcus aureus [31]) was 0.3 µM (≈ 0.11 µg/mL), the MIC (Enterococcus gallinarum [32]) was 0.7 µM (≈ 0.256 µg/mL) and the MIC (Staphylococcus aureus [33]) was at most 0.2 µM. It also gave an MIC (Staphylococcus aureus [34]) of 0.7 µM (≈ 0.256 µg/mL), an MIC (Staphylococcus aureus [35]) of 175 µM (≈ 63.9 µg/mL) and an MIC (Bacillus spizizenii) of at most 0.2 µM. The MIC (Enterococcus gallinarum [36]) was 1.4 µM (≈ 0.512 µg/mL), the MIC (Enterococcus faecalis [37]) was 1.4 µM (≈ 0.512 µg/mL) and the MIC (Listeria innocua) was 0.7 µM (≈ 0.256 µg/mL). The MIC (Enterococcus faecium [38]) was 0.7 µM (≈ 0.256 µg/mL).
